Columns and labels:
HeLa = assay: Cytotoxicity against human HeLa cells assessed as cell growth inhibition after 24 hrs by MTT assay; type: functional, cell-based
Procedure, shortened: (§1)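 Cells seeded 24 h in RPMI 1640 + 10% FBS. RWPE-1 was kept in K-SFM with bovine pituitary extract and EGF. Cells then exposed to compounds for 24 h at 37 °C, 5% CO2, with DMSO vehicle and docetaxel as positive control. MTT added for 4 h, absorbance read at 570 nm. Triplicate runs, IC50 reported as mean of three experiments.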

MCF7 = assay: Cytotoxicity against human MCF7 cells assessed as cell growth inhibition after 24 hrs by MTT assay; type: functional, cell-based; conditions: MCF7, 24 h; procedure, shortened: as §1
MDA-MB-231 = assay: Cytotoxicity against human MDA-MB-231 cells assessed as cell growth inhibition after 24 hrs by MTT assay; type: functional, cell-based; conditions: MDA-MB-231, 24 h; procedure, shortened: as §1
PC-3 = assay: Cytotoxicity against human PC3 cells assessed as cell growth inhibition after 24 hrs by MTT assay; type: functional, cell-based; conditions: PC-3, 24 h; procedure, shortened: as §1
RWPE-1 = assay: Cytotoxicity against human RWPE1 cells assessed as cell growth inhibition after 24 hrs by MTT assay; type: cell-based; conditions: RWPE-1, 24 h; procedure, shortened: as §1
K562 = assay: Cytotoxicity against human K562 cells assessed as cell growth inhibition after 24 hrs by MTT assay; type: functional, cell-based; conditions: K562, 24 h; procedure, shortened: as §1
DU-145 = assay: Cytotoxicity against human DU145 cells assessed as cell growth inhibition after 24 hrs by MTT assay; type: functional, cell-based; conditions: DU-145, 24 h; procedure, shortened: as §1

| Compound | IC50 (HeLa) | IC50 (MCF7) | IC50 (MDA-MB-231) | IC50 (PC-3) | IC50 (RWPE-1) | IC50 (K562) | IC50 (DU-145) |
| --- | --- | --- | --- | --- | --- | --- | --- |
| CCCCCCCCCCCCCCCCOc1cc2c(cc1OCCCCCCCCCCCCCCCC)[C@@H]1C[C@@H](O)C[C@@H](C)N1CC2 | > 20 µM | > 20 µM | > 20 µM | > 20 µM | > 20 µM | > 20 µM | > 20 µM |
| O[C@@H]1C[C@@H](c2ccccc2)N2CCc3cc(OCc4ccccc4)ccc3[C@@H]2C1 | > 20 µM | > 20 µM | > 20 µM | > 20 µM | > 20 µM | > 20 µM | > 20 µM |
| C[C@@H]1C[C@@H](O)C[C@H]2c3cc(OCc4cc(F)cc(F)c4)c(OCc4cc(F)cc(F)c4)cc3CCN12 | 1.96 µM | 1.71 µM | 2.11 µM | 1.35 µM | 4.42 µM | 1.89 µM | 1.88 µM |
| CCCCCC[C@@H]1CC(=O)C[C@H]2c3cc(OCc4ccccc4)c(OCc4ccccc4)cc3CCN12 (relative stereo) | > 20 µM | > 20 µM | > 20 µM | > 20 µM | > 20 µM | > 20 µM | > 20 µM |
| O[C@H]1C[C@@H](c2ccc(-c3ccccc3)cc2)N2CCc3cc(OCc4ccccc4)c(OCc4ccccc4)cc3[C@@H]2C1 | > 20 µM | > 20 µM | > 20 µM | > 20 µM | > 20 µM | > 20 µM | > 20 µM |
| O=C1C=CN2CCc3cc(OCc4ccccc4)c(OCc4ccccc4)cc3C2C1 (stereo not given) | > 20 µM | > 20 µM | > 20 µM | > 20 µM | > 20 µM | > 20 µM | > 20 µM |
| C[C@@H]1C[C@@H](O)C[C@H]2c3cc(OCc4ccc(C(C)(C)C)cc4)c(OCc4ccc(C(C)(C)C)cc4)cc3CCN12 | 2.06 µM | 0.86 µM | 3.25 µM | 3.79 µM | 1.91 µM | 2.04 µM | 2.22 µM |
| O=C1C[C@@H](c2ccccc2)N2CCc3cc(OCc4ccccc4)c(OCc4ccccc4)cc3[C@@H]2C1 (relative stereo) | > 20 µM | > 20 µM | > 20 µM | > 20 µM | > 20 µM | > 20 µM | > 20 µM |
| O[C@@H]1C[C@@H](c2ccc(-c3ccccc3)cc2)N2CCc3cc(OCc4ccccc4)c(OCc4ccccc4)cc3[C@@H]2C1 | 3.42 µM | 0.28 µM | 3.28 µM | 1.16 µM | 4.42 µM | 3.24 µM | 1.36 µM |
| C[C@]1(O)C[C@@H](c2ccccc2)N2CCc3cc(OCc4ccccc4)c(OCc4ccccc4)cc3[C@@H]2C1 | > 20 µM | > 20 µM | > 20 µM | > 20 µM | > 20 µM | > 20 µM | > 20 µM |
| O[C@@H]1C[C@@H](c2ccccc2)N2CCc3ccccc3[C@@H]2C1 | > 20 µM | > 20 µM | > 20 µM | > 20 µM | > 20 µM | > 20 µM | > 20 µM |
| C[C@@H]1CC(=O)C[C@H]2c3cc(OCc4ccc(C(C)(C)C)cc4)c(OCc4ccc(C(C)(C)C)cc4)cc3CCN12 (relative stereo) | > 20 µM | > 20 µM | > 20 µM | > 20 µM | > 20 µM | > 20 µM | > 20 µM |
| O[C@@H]1C[C@@H](c2ccccc2)N2CCc3cc(OCc4ccccc4)c(OCc4ccccc4)cc3[C@@H]2C1 | 11.2 µM | 20.1 µM | 11.8 µM | 8.37 µM | 40 to 86.8 µM | 6.96 µM | 12 µM |
| CC[C@@H]1C[C@H](O)C/C=C(/C)[C@H]2c3cc(OCc4ccccc4)c(OCc4ccccc4)cc3CCN12 | > 20 µM | > 20 µM | > 20 µM | > 20 µM | > 20 µM | > 20 µM | > 20 µM |
| C[C@@H]1CC(=O)C[C@H]2c3cc(OCc4cc(F)cc(F)c4)c(OCc4cc(F)cc(F)c4)cc3CCN12 (relative stereo) | > 20 µM | > 20 µM | > 20 µM | > 20 µM | > 20 µM | > 20 µM | > 20 µM |
| O[C@H]1C[C@@H](c2ccccc2)N2CCc3cc(OCc4ccccc4)c(OCc4ccccc4)cc3[C@@H]2C1 | > 20 µM | > 20 µM | > 20 µM | > 20 µM | > 20 µM | > 20 µM | > 20 µM |
| CCOC1c2cc(OCc3cc(C)cc(C)c3)c(OCc3cc(C)cc(C)c3)cc2CCN1C(=O)OC(C)(C)C (stereo not given) | > 20 µM | > 20 µM | > 20 µM | > 20 µM | > 20 µM | > 20 µM | > 20 µM |
| CCC[C@@H]1C[C@H](O)C/C=C(/CC)[C@H]2c3cc(OCc4ccccc4)c(OCc4ccccc4)cc3CCN12 | > 20 µM | > 20 µM | > 20 µM | > 20 µM | > 20 µM | > 20 µM | > 20 µM |
| O[C@]1(c2ccccc2)C[C@@H](c2ccccc2)N2CCc3cc(OCc4ccccc4)c(OCc4ccccc4)cc3[C@@H]2C1 | > 20 µM | > 20 µM | > 20 µM | > 20 µM | > 20 µM | > 20 µM | > 20 µM |
| CCCCCC[C@@H]1C[C@H](O)C[C@H]2c3cc(OCc4ccccc4)c(OCc4ccccc4)cc3CCN12 | > 20 µM | > 20 µM | > 20 µM | > 20 µM | > 20 µM | > 20 µM | > 20 µM |
| CCCCCCCCCCCCCCCCOc1cc2c(cc1OCCCCCCCCCCCCCCCC)[C@@H]1C[C@H](O)C[C@@H](C)N1CC2 | > 20 µM | > 20 µM | > 20 µM | > 20 µM | > 20 µM | > 20 µM | > 20 µM |
| C[C@@H]1C[C@@](C)(O)C[C@H]2c3cc(OCc4ccc(Br)cc4)c(OCc4ccc(Br)cc4)cc3CCN12 | 1.88 µM | 0.84 µM | 1.2 µM | 0.79 µM | 2.95 µM | 1.79 µM | 1.97 µM |
| C[C@@H]1C[C@H](O)C[C@H]2c3cc(OCc4cccc(F)c4)c(OCc4cccc(F)c4)cc3CCN12 | 1.31 µM | 0.62 µM | 1.23 µM | 1.36 µM | 4.45 µM | 1.08 µM | 3.05 µM |
| COc1ccc([C@@H]2C[C@@H](O)C[C@H]3c4cc(OCc5ccccc5)c(OCc5ccccc5)cc4CCN23)cc1 | > 20 µM | > 20 µM | > 20 µM | > 20 µM | > 20 µM | > 20 µM | > 20 µM |
| COc1cc([C@@H]2C[C@@H](O)C[C@H]3c4cc(OCc5ccccc5)c(OCc5ccccc5)cc4CCN23)cc(OC)c1OC | > 20 µM | > 20 µM | > 20 µM | > 20 µM | > 20 µM | > 20 µM | > 20 µM |
